Screens (PubChem)
ADAM10 inh: human ADAM10 inhibitors, primary screen, biochemical, QFRET, HTS; Disintegrin and metalloproteinase domain-containing protein 10 (Homo sapiens), O14672; recombinant ADAM10, EDANS/DABCYL FRET peptide cleavage, 3 h; inhibition, % at 7 µM; 0.62% of 370,000 active; AID 720582, 2013;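 active = inhibition above a per-campaign cutoff equal to the mean of compounds falling between control-based bounds plus 3 SD, cut at about 20% in these data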
Target sequence (O14672 214-748 limits assumed): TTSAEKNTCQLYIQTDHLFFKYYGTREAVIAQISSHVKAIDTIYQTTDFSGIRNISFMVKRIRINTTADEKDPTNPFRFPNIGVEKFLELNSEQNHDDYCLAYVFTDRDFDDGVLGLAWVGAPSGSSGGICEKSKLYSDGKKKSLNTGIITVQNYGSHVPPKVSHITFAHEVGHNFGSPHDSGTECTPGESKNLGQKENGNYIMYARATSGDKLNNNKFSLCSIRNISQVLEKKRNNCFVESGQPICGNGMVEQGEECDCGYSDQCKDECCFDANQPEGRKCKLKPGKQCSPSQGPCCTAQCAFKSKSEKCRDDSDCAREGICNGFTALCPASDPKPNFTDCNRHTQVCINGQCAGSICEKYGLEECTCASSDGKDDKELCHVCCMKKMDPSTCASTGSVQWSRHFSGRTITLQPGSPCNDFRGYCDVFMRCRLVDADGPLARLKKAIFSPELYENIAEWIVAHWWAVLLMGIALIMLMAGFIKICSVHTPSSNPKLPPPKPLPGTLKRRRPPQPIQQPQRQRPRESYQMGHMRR
PLCg1 inh: PLC-gamma1 enzyme inhibitors, primary screen, biochemical, fluorescence, purified enzyme; 1-phosphatidylinositol 4,5-bisphosphate phosphodiesterase gamma-1 (Homo sapiens), P19174; fluorogenic substrate; inhibition, % at 12.2 µM; 0.84% of 370,000 active; AID 720700, 2013; in the data active = inhibition above about 9.5%
PLCb3 inh: human PLC-beta3 inhibitors, primary screen, biochemical, fluorescence; AID 720704, 2013; Purified PLC-beta3, fluorogenic substrate; 0.18% of 370,000 active; inhibition, % at 12.2 µM; 1-phosphatidylinositol 4,5-bisphosphate phosphodiesterase beta-3 (Homo sapiens), Q01970; in the data active = inhibition above about 11%
TbMetRS inhib: T. brucei MetRS inhibitors, primary screen, biochemical, luminescence | purified T. brucei MetRS, ATP depletion, Kinase-Glo luminescence | inhibition, % at 11.9 µM | 0.4% of 360,000 active | AID 624268, 2012;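 active = inhibition above a per-plate cutoff of the control wells' mean inhibition plus 3 SD, cut at about 5.5% in these data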
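assay system = parasite MetRS enzyme | timing = 15 min preincubation, 2 h reaction, all 25 °C | evaluation = percent inhibition relative to median high and low control wells | medium = HEPES buffer containing pyrophosphatase, BSA, spermine, DTT | compound = single dose, 11.9 µM final nominal, 0.9% final DMSO | detection = Kinase-Glo luminescence, ATP depletion format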
ADAM17 inh: ADAM17 inhibitors, primary screen, biochemical, QFRET. Disintegrin and metalloproteinase domain-containing protein 17 (Homo sapiens), P78536. recombinant ADAM17, EDANS/DABCYL FRET peptide cleavage. inhibition, % at 6.95 µM. 0.83% of 370,000 active. AID 720648, 2013;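 active = inhibition above the mean of compounds lying between control limits plus 3 SD, set per campaign, cut at about 8.5% in these data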
ADAM10 confirm: human ADAM10 inhibitors, confirmation, biochemical, QFRET, triplicate; shares compounds with ADAM10 inh; ADAM10 QFRET peptide cleavage, EDANS fluorescence; inhibition, % at 6.95 µM; 1% of 2,100 active;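 active = inhibition above about 20% chosen separately for each screening run, limit read from the data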
ADAM17 counter: ADAM17 inhibitors, counter-screen for ADAM10 exosite inhibitor project, biochemical, QFRET, high throughput; shares compounds with ADAM10 inh; ADAM17 QFRET peptide cleavage, EDANS fluorescence; inhibition, % at 6.95 µM; 0.5% of 2,100 active; AID 743214, 2013;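 active = mean triplicate inhibition above the solvent-only control wells' mean plus 3 SD, cut at about 12% in these data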
ADAM10 counter: ADAM10 inhibitors, counter-screen for ADAM17 exosite inhibitor project, biochemical, FRET, human ADAM10 | inhibition, % at 6.95 µM | AID 743256, 2014 | shares compounds with ADAM17 inh | recombinant ADAM10, EDANS/DABCYL FRET peptide cleavage, 3 h | 47% of 2,900 active;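 active = mean inhibition over the triplicate runs exceeds the activity threshold set in the earlier primary screen, cut at about 20% in these data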
ADAM17 confirm: ADAM17 inhibitors, hit retest, confirmation, biochemical, QFRET peptide cleavage; recombinant ADAM17, EDANS/DABCYL QFRET peptide cleavage; AID 743257, 2014; inhibition, % at 6.95 µM; shares compounds with ADAM17 inh; 65% of 2,900 active;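 active = mean inhibition across replicates above the hit cutoff set in the primary screen, cut at about 8.5% in these data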
Of the large screens only hits and unclear results are named; the others gave an inactive call (follow-up assays come after a bar, where shown). Rows were chosen to be rich in hits. Some 2.3% of all compounds tested hit in one or more screens of this group.

Cc1ccc(NC(=O)CSc2nn(-c3ccc(Cl)cc3)c(=S)s2)cc1S(=O)(=O)N(C)C	ADAM10 inh 25.3, ADAM17 inh 9.8 | ADAM10 confirm inactive | ADAM17 counter inactive | ADAM10 counter 28.1 | ADAM17 confirm 19.5
O=C(CCn1c(=S)oc2ccccc21)Nc1cccc(F)c1	none
C[C@H]1[C@@H](Cc2cc(Cl)cc(Cl)c2)N(c2ccccc2)c2ccccc2CN1Cc1ccccc1	none
O=C(COC(=O)c1ccccc1SCC(=O)N1CCCC1)NCc1ccc(F)cc1	none
CCOC(=O)C1=C(C)N(Cc2ccccc2)C(=O)NC1c1ccccc1OS(=O)(=O)c1ccccc1[N+](=O)[O-] (configuration not stated)	ADAM10 inh 21, ADAM17 inh 9.8 | ADAM10 confirm inactive | ADAM17 counter inactive | ADAM10 counter 49 | ADAM17 confirm 21
Cc1ccc(-c2csc(N3CCC(NS(=O)(=O)c4ccc5c(c4)OCCO5)CC3)n2)cc1	ADAM10 inh 23.7, ADAM17 inh 13.0 | ADAM10 confirm inactive | ADAM17 counter inactive | ADAM10 counter 20.1 | ADAM17 confirm 15.2
Cc1cc(=O)oc2cc(OCC(=O)N3CCC(C(N)=O)CC3)ccc12	none
COc1ccc(S(=O)(=O)n2nc(-c3ccc(Cl)cc3)cc2N)cc1	ADAM10 inh 20.6, ADAM17 inh 9.0 | ADAM10 confirm inactive | ADAM17 counter inactive | ADAM10 counter inactive | ADAM17 confirm 8.9
COC(=O)[C@@]12CCCCC=C1N(CCc1ccc(Cl)cc1)C(=O)[C@H]2CC(=O)NCCCCc1ccccc1	none (no result: TbMetRS inhib)
CCOC(=O)c1ccc(NC(=O)Cn2nnc(-c3ccccc3C)n2)cc1	ADAM10 inh 22, ADAM17 inh 10 | ADAM10 confirm inactive | ADAM17 counter inactive | ADAM10 counter 41 | ADAM17 confirm 24
O=C(Nc1cccc(C(F)(F)F)c1)N1CCC(c2nc(-c3ccc(F)cc3)no2)CC1	ADAM10 inh 20.9, ADAM17 inh 9.6 | ADAM10 confirm inactive | ADAM17 counter inactive | ADAM10 counter 34.2 | ADAM17 confirm 17.0
O=C(O)c1cccnc1SCc1ccc([N+](=O)[O-])cc1	none
CC(C)Cc1nnc(NC(=O)CCS(=O)(=O)c2ccc(Cl)cc2)s1	none
COc1ccc(Cl)cc1Cn1c(C)c(C(=O)NCc2ccc(F)cc2)sc1=O	ADAM10 inh 27.3, ADAM17 inh 11.0 | ADAM10 confirm inactive | ADAM17 counter inactive | ADAM10 counter inactive | ADAM17 confirm inactive
O=C(CN1CCN(S(=O)(=O)c2ccc(Cl)cc2)CC1)N1CCCC1	none
Cc1[nH]c2ccccc2c1C(=O)COC(=O)c1c(-c2c(F)cccc2Cl)noc1C	ADAM10 inh 26.2, ADAM17 inh 12.8 | ADAM10 confirm inactive | ADAM17 counter inactive | ADAM10 counter 31.7 | ADAM17 confirm 17.2
